Experimental findings from ChEMBL document CHEMBL2021817, “Synthesis and anti-norovirus activity of pyranobenzopyrone compounds” (Bioorg Med Chem Lett, 2012) are described below.

One series has as its system Norovirus. The series is described as follows: Antiviral activity against Norovirus infected in human HG23 cells assessed as inhibition of viral replication after 24 hrs by RT-PCR analysis. Type of series: functional. To be noted: HG23, 24 h, read-out: ED50 (the source's name). The gist of the method:
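Norwalk virus replicon-bearing HG23 cells were used one day after seeding, at 80-90% confluence. They were exposed to a range of compound concentrations from 0 (DMSO mock) to 10 µM. NV genome levels were quantified by real-time qRT-PCR. ED50 was taken as the concentration that lowered NV genome levels by 50%.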

A short description of series [1]: Cytotoxicity against human HG23 cells after 48 hrs. Conditions: read-out: TD50. The format is cell-based. In a few lines:
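HG23 cells (Norwalk virus replicon-harboring) were exposed to a concentration series from 0 (mock, DMSO) to 200 µM. Viability was read with a commercial cell cytotoxicity assay kit after 48 h of treatment, and the median toxic dose (TD50) was calculated from it.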

Series [2] is described as follows: Therapeutic index, ratio of TD50 for human HG23 cells to ED50 for Norovirus. The format is cell-based. Conditions: read-out: Ratio TD50/ED50. In a few lines: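 TI was taken as TD50 over ED50, both measured in HG23 replicon cells. For ED50, one-day-old cells at 80-90% confluence were treated with 0 (mock, DMSO) to 10 µM, and replicon genome levels were quantified by real-time qRT-PCR at 48 h. For TD50, cells were treated with 0 to 200 µM and read with a cytotoxicity kit at 48 h.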

On to `Cc1cc2c(c(=O)o1)C=C1CC[C@H](C(C)CNCc3ccncc3)C[C@@H]1O2` (mixture of isomers), for which the EC50 with Norovirus stood at 9.6 µM.
Take `Cc1cc2c(c(=O)o1)C=C1CC[C@H](C(C)CNCc3cc(C)c4ccccc4n3)C[C@@H]1O2` (mixture of isomers): the EC50 with Norovirus stood at 5.3 µM. Also, in series [1], the CC50 at 48 h is greater than 200 µM. Besides, in series [2], the selectivity ratio was greater than 40.
As to `Cc1cc2c(c(=O)o1)C=C1CC[C@H](C(C)CN)C[C@@H]1O2` (mixture of isomers), the EC50 in the series on Norovirus is greater than 10 µM. The CC50 at 48 h in series [1] was greater than 200 µM.
Consider `Cc1cc2c(c(=O)o1)C=C1CC[C@H](C(C)CNCc3ccc4ncccc4c3)C[C@@H]1O2` (stereo not given in full), for which the EC50 in the series with Norovirus is 8.1 µM.
Consider `Cc1ccc2nc(CNCC(C)[C@H]3CCC4=Cc5c(cc(C)oc5=O)O[C@H]4C3)ccc2c1` (mixture of isomers), for which, in the series on Norovirus, the EC50 amounted to 8.1 µM. In addition, the CC50 at 48 h in series [1] turned out to be 83.7 µM. The selectivity ratio in series [2] came to 10.3.
Take `Cc1cc2c(c(=O)o1)C=C1CC[C@H](C(C)CNCc3cc(C4OCOCO4)nc4ccccc34)C[C@@H]1O2` (mixture of isomers): the EC50 with Norovirus came out at 8.4 µM.
Take `Cc1cc2c(c(=O)o1)C=C1CC[C@H](C(C)CNCc3ccnc4ccccc34)C[C@@H]1O2` (mixture of isomers): the EC50 in the series on Norovirus turned out to be 2.4 µM. For the same compound, in series [1], the CC50 at 48 h came out at 96.4 µM. Also, the selectivity ratio in series [2] was determined as 40.2.
As to `CC(=O)OCc1cc(CNCC(C)[C@H]2CCC3=Cc4c(cc(C)oc4=O)O[C@H]3C2)c2ccccc2n1` (mixture of isomers), the EC50 with Norovirus amounted to 9.7 µM.
For `Cc1cc2c(c(=O)o1)C=C1CC[C@H](C(C)CNCc3ccnc4c3ccc3ccccc34)C[C@@H]1O2` (mixture of isomers), the EC50 in the series on Norovirus is 5.3 µM. Besides, the CC50 at 48 h in series [1] was greater than 200 µM. Moreover, the selectivity ratio in series [2] is greater than 40.
Consider `Cc1cc2c(c(=O)o1)C=C1CC[C@H](C(C)CNCc3cc(CO)nc4ccccc34)C[C@@H]1O2` (mixture of isomers), for which the EC50 in the series on Norovirus worked out at 9.5 µM.
Still for that read-out and setting: for `Cc1cc(CNCC(C)[C@H]2CCC3=Cc4c(cc(C)oc4=O)O[C@H]3C2)c2ccccc2n1` (mixture of isomers) the value was 8.2 µM.
With `Cc1ccc2nccc(CNCC(C)[C@H]3CCC4=Cc5c(cc(C)oc5=O)O[C@H]4C3)c2c1` (mixture of isomers), the EC50 in the series with Norovirus came to 3.4 µM. Besides, the CC50 at 48 h in series [1] came to 61.2 µM. In series [2], the selectivity ratio is 18.
Regarding `Cc1cc2c(c(=O)o1)C=C1CC[C@H](C(C)CNCc3ccc4ccccc4n3)C[C@@H]1O2` (mixture of isomers), in the series with Norovirus, the EC50 turned out to be 3.4 µM. The CC50 at 48 h in series [1] was greater than 200 µM. The selectivity ratio in series [2] was greater than 58.8.
On to `Cc1cc2c(c(=O)o1)C=C1CC[C@H](C(C)CNCc3cccnc3)C[C@@H]1O2` (mixture of isomers), for which the EC50 in the series on Norovirus is 4.1 µM. In addition, the CC50 at 48 h in series [1] was greater than 200 µM. For the same compound, the selectivity ratio in series [2] is greater than 50.
Turning to `Cc1cc2c(c(=O)o1)C=C1CC[C@H](C(C)CNCc3cccc4cccnc34)C[C@@H]1O2` (mixture of isomers), the EC50 in the series on Norovirus is greater than 10 µM. Further, the CC50 at 48 h in series [1] was greater than 160 µM. Moreover, the selectivity ratio in series [2] was greater than 16.
Turning to `Cc1cc2c(c(=O)o1)C=C1CC[C@H](C(C)CNC(=O)c3ccnc4ccccc34)C[C@@H]1O2` (stereo not given in full), in the series with Norovirus, the EC50 turned out to be 5.5 µM. In addition, the CC50 at 48 h in series [1] was 104 µM. Also, in series [2], the selectivity ratio is 18.8.
